# An excerpt weighted towards active compounds, which were near 3.2% of everything screened.
# Mcl1-Noxa inh: Mcl-1/Noxa interaction inhibition; Q07820; TR-FRET Mcl-1/Noxa peptide binding, 2 h; inhibition, % at 21.7 µM; actives 1.5% (n = 220,000); AID 1022;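 active means compounds that cut the protein-peptide binding signal by more than 50% relative to plate controls in a single-dose test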;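 further: His-tagged Mcl-1 with rhodamine Noxa BH3 peptide and terbium anti-His antibody; 0% = Mcl-1 plus Noxa peptide wells and 100% = peptide-only wells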
# Hck Nef HTS: human Hck-Nef kinase inhibition; P08631; Recombinant Hck-YEEI plus Nef, Z-Lyte FRET kinase assay; inhibition, % at 20 µM; actives 0.68% (n = 220,000);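 active means Hck-Nef kinase inhibition above about 50%, limit read from the data; inactive means inhibition below that limit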;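 further: 0% = DMSO with Hck plus Nef and 100% = Hck alone without Nef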
# Target sequence (P08631 whole entry, looked up): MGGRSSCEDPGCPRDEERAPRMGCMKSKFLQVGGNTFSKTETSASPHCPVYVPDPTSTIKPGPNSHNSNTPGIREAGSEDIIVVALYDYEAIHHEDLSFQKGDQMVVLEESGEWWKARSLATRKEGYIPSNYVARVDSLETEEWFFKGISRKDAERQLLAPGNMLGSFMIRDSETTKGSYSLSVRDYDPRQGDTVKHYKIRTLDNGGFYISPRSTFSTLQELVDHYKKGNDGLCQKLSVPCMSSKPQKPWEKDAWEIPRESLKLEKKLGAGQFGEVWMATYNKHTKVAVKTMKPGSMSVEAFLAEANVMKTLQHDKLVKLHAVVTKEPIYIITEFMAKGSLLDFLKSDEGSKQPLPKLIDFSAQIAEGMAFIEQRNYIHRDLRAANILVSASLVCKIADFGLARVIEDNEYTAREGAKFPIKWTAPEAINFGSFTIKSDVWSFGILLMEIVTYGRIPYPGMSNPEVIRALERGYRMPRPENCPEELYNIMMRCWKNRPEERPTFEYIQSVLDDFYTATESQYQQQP
# Bim-Mcl-1: human Bim-Mcl-1 interaction inhibition | inhibition, % at 10 µM | Q07820 | AID 1009 | actives 0.1% (n = 190,000) | Bead-based flow cytometry, Bim peptide-Mcl-1 binding; in the data active means inhibition above about 40%;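 further: 0% = no compound tracer wells and 100% = peptide blocker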
# 14-3-3 Bad PPI: disrupts binding of bovine 14-3-3 zeta to phospho-Bad peptide | P63103 | actives 0.71% (n = 220,000) | AID 781 | TR-FRET 14-3-3zeta/Dy647-pBad peptide displacement, 1 h | inhibition, % at 21.7 µM;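 active means inhibition above about 70%, limit read from the data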;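 further: 0% = full 14-3-3 plus peptide FRET controls and 100% = background without 14-3-3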
# Mcl1-Bid inh: disrupts binding of human Mcl-1 to Bid peptide; actives 0.97% (n = 220,000); TR-FRET Mcl-1/Bid-Dy647 peptide binding, 1536-well; Q07820; AID 1021; inhibition, % at 21.7 µM;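 active means compounds that cut the binding signal by more than half at the single screening dose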;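 further: His-tagged Mcl-1 with europium anti-His antibody binding Bid BH3 peptide; 0% = Mcl-1 plus peptide wells and 100% = peptide-only wells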
# Biofilm kill mix: mixtures killing C. albicans biofilm; C. albicans biofilm persisters + clotrimazole, fluorescence viability; primary screen in compound mixtures of four per well; inhibition, % at 7.6 µM; actives 0.02% (n = 120,000); AID 1242;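 active means inhibition above 30.3% in the primary screen of four-compound pools, then above 30% when the compound was retested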;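 further: compounds exposed to preformed 24 h biofilms for 48 h; 0% = untreated biofilm control and 100% = clotrimazole plus chlorhexidine kill blank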
#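 Probe or stimulus – Clotrimazole 50 µg/mL co-treatment · System – C. albicans biofilms · Schedule – 24 h biofilm formation, then 48 h compound exposure, 37 °C · Evaluation – percent inhibition of biofilm viability · Technique – 2-h Alamar Blue fluorescence, 535/590 nm excitation/emission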
# Starred values were filed as active, the others as inactive; / = no result shown; ! = repeats disagree; [ ] = another dose, or the depositor's remark.
SMILES,Mcl1-Noxa inh,Hck Nef HTS,Bim-Mcl-1,14-3-3 Bad PPI,Mcl1-Bid inh,Biofilm kill mix
COc1ccc(C(=O)N/C(=C\c2ccccc2)C(=O)NC(CCSC)C(=O)O)cc1 (stereo not drawn),-3.6,-0.6,-3.0,9.1,-14.8,/
COc1cc(/C=C2\SC(=O)NC2=O)ccc1Oc1ccc([N+](=O)[O-])cn1,-3.9,19.9,/,-1.5,-10.3,6.5
COc1cc(/C=C/c2nnc3c4ccccc4ncn23)cc(OC)c1OC,52.3*,1.4,-5.0,2.3,2.2,-0.3
O=C(COC(=O)C1CC(=O)N(Cc2ccco2)C1)c1ccc(OC(=O)c2ccco2)cc1 (stereo not drawn),55.5*,-1.8,-4.0,4.3,-8.8,/
CC1(C)CC(=O)C=C(NCc2ccc(Cl)c(Cl)c2)C1,-9.0,1.9,0.0,-4.4,-61.4,/
Cn1ncnc1SCc1cn2cccnc2n1,5.9,17.2,-3.0,8.8,-4.4,6.6
COc1cc(/C=C2\SC(=S)N(CC(=O)Nc3ccc(O)cc3)C2=O)cc(OC)c1OC,77.3*,21.6,0.0,57.0,-16.9,-4.2
NC(=O)[C@@H]1CCCN1Cc1nc(-c2cccs2)no1,54.1*,5.4,-3.0,-2.2,-45.7,2.7
COc1ccccc1/C=C/C(=O)NCc1cccnc1,3.1,-15.5,-1.0,-5.3,-7.7,9.6
CCC(SC1=Nc2ccccc2C2=NC(CC(C)C)C(=O)N12)C(=O)Nc1ccc2c(c1)OCO2 (stereo not drawn),62.1*,-0.7,-3.0,1.6,-34.5,/
Cc1nc(NC(=O)c2ccccc2)sc1-c1csc(Nc2ccc(Cl)cc2)n1,-15.9,-1.0,-2.0,70.4*,-11.3,/
CC(C)NC(=O)c1ccc(COCC(F)(F)F)cc1,17.4,3.1,-3.0,1.1,87.4*,/
CCCCNS(=O)(=O)c1ccc(S(=O)(=O)N2CCC3(CC2)OCCO3)cc1,9.5,9.1,-2.0,8.0,-19.8,-0.6
Cc1ccc(C(=O)NNC(=O)CSc2nnc3c(n2)[nH]c2ccc(F)cc23)cc1,53.3*,6.7,8.0,36.1,80.4*,/
COc1ccc(-c2nnc(SCC(=O)c3ccc(C)o3)o2)cc1,-6.6,-1.0,-3.0,1.6,10.8,17.7
Cn1c(=O)[nH]c(=O)c2c1nc(NCCCO)n2CCOc1ccccc1,-2.6,20.3,2.0,-6.4,-55.3,1.7
Nc1cc2nn(-c3ccccc3)nc2cc1Cl,65.9*,34.1,0.0,-10.1,-82.8,7.5
Nc1ccc(-c2nc3ccc(C(=O)O)cc3s2)cc1,57.3*,114.8*,-12.0,9.7,-36.8,-6.0
CC(NC(=O)C12CC3(C)CC(C)(CC(C)(C3)C1)C2)C(=O)O (stereo not drawn),11.9,6.4,2.0,-10.7,-9.6,13.5
CCOC(=O)C1CCCN(C(=O)Cn2sc3nc(C)cc(C)c3c2=O)C1 (stereo not drawn),56.5*,-2.0,-5.0,0.2,-22.4,/
N#Cc1c(NCCCO)nc(-c2ccco2)c2c1CCCC2,7.9,140.5*,1.0,3.5,-12.2,/
C=CCC(C)(NCc1ccccc1)c1ccco1 (stereo not drawn),4.5,-0.3,2.0,72.5*,22.9,/
COc1cc(OC)c(OC)cc1CN1CCCC(C(=O)N2CCCCC2)C1 (stereo not drawn),2.8,-0.1,-2.0,50.7,53.1*,/
CN1c2ccccc2N(C)C1(C)c1ccccc1,79.8*,11.5,1.0,19.2,39.4,10.3
O=C(CO/N=C/c1ccccc1OC(F)F)N1CCc2ccccc21,7.1,1.8,0.0,83.9*[fluorescence artefact?],-16.1,25.0
SMILES,Mcl1-Noxa inh,Hck Nef HTS,Bim-Mcl-1,14-3-3 Bad PPI,Mcl1-Bid inh,Biofilm kill mix
Cc1ccc(CN2CCN(CC3CC4C=CC3C4)CC2)cc1 (stereo not drawn),13.1,0.9,0.0,72.3*,43.5,/
CCO[C@H]1OC(C(=O)N2CCN(Cc3ccc4c(c3)OCO4)CC2)=C[C@@H](c2ccc(Br)cc2)[C@@H]1CCCO,4.3,-16.3,2.0,0.9,7.2,11.2
CC1=NN(c2ccc(C)cc2)C(=O)/C1=C\c1ccc(Br)s1,-3.4,1.8,92.0*,4.7,-28.0,-8.5
Cn1cc(Cl)c(C(=O)Nc2nc3ccc([N+](=O)[O-])cc3s2)n1,61.5*,43.1,-1.0,52.0,52.4*,22.8
O=C1CC(Sc2ccc(Cl)cc2)C(=O)N1c1ccc2c(c1)OCCO2 (stereo not drawn),11.8,-3.5,/,0.7,-7.2,0.9
O=C(CNC(=O)c1ccc(S(=O)(=O)N2CCCC2)cc1)N/N=C/c1ccc(Cl)cc1Cl,6.9,-6.1,98.0*,-1.3,-6.1,15.0
COCCCNC(=O)c1c(N)n(/N=C/c2ccccn2)c2nc3ccccc3nc12,/,9.9,4.0,/,/,/
CCn1nnc(-c2ccc(N)cc2)n1,26.0,19.3,0.0,19.8,-6.4,13.8
CCOC(=O)N1CCN(c2nc(-c3ccc(OC)cc3)no2)CC1,8.6,2.4,8.0,-11.8,-12.2,/
Cc1ccc(CSCCNS(=O)(=O)c2ccc(C)cc2)cc1,18.8,0.7,-2.0,9.3,3.1,23.3
CC(=O)Nc1ccc(/C=N/Nc2nc3ccccc3s2)cc1,39.9,-1.0,/,-3.8,-15.1,6.8
COc1cc2c(cc1OC)C(Nn1cnnc1)=NC1(CCCC1)C2,7.8,24.2,/,-3.2,90.9*,13.9
CC(C)CC(=O)N1CCN(Cc2cccc(F)c2)CC1,10.2,-0.3,-2.0,78.7*,28.3,/
CN(C)S(=O)(=O)c1ccc(S(=O)(=O)Nc2ccc3c(c2)oc2ccccc23)cc1,-4.2,-0.1,-2.0,1.9,-3.9,/
CC(C)(C)c1cccc(Oc2nn[nH]n2)c1,-9.3,-0.6,-1.0,79.1*,30.2,/
Cc1ccc(C(=O)Oc2ccc(C(=O)COC(=O)C3CC(=O)N(Cc4ccco4)C3)cc2)cc1 (stereo not drawn),-216.3,8.1,0.0,18.7,57.0*,14.4
CSc1nnc(-c2cc3c(-c4ccccc4)nn(C)c3s2)n1C,4.1,1.3,3.0,88.6*,-11.8,/
COc1cc(NC(=O)CSc2nc(C)cc(C)n2)cc(OC)c1OC,10.3,3.9,0.0,2.5,-28.2,2.4
Oc1ccc(Br)cc1-c1cc(-c2ccccc2)n[nH]1,23.0,-7.1,-4.0,-2.0,1.3,17.6
COc1ccc(OC)c(Nc2ncnc3c2cnn3-c2ccccc2)c1,4.2,-10.1,-4.0,-1.0,5.8,/
CCc1ccc(S(=O)(=O)Nc2ccc(-c3nc4cccnc4s3)cc2)s1,8.5,7.5,0.0,6.7,19.4,/
NS(=O)(=O)c1ccc(NC(=O)c2ccc(-c3ccccc3)cc2)cc1,-63.2,42.2,5.0,25.6,27.6,13.5
Cc1ccccc1OCc1nnc2n1CC(C)S2 (stereo not drawn),-2.5,18.4,-1.0,7.7,-11.5,/
Cc1ccc2ncnc(Oc3ncccc3NC(=O)C(C)(C)C)c2c1,-8.8,0.3,/,-0.2,-12.6,3.3
